Results on 5 molecules are retold here after publication PMC6297906 (Computational and Structural Biotechnology Journal, 2018).

In one data set the test system is MCF-7 cells. As to the kind of experiment: MTT assay, MCF-7. Particulars: read-out: IC50 MCF-7, 72 h treatment. The class given is cell-based, human. Put shortly:
(§1)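 Cells grown in DMEM with 10% FBS, penicillin and streptomycin, seeded at 5 × 10^3 per well for 24 h. Test compound added at 0, 1.56, 3.125, 6.25, 12.5, 25, 50 or 100 μM for 72 h. MTT (5 mg/mL stock) added for 4 h; medium replaced by DMSO; absorbance read at 490 nm for IC50.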
For orientation: Formazan colour is commonly taken as a measure of viable cells.

Another data set deals with HaCaT cells. As to the kind of experiment: MTT assay, HaCaT normal cells. In kind it is cell-based, human. Particulars: read-out: IC50 HaCaT, 72 h treatment, normal cell line. Put shortly:
as §1

Data set [1] deals with MDA-MB-231 cells. The data set can be described thus: MTT assay, MDA-MB-231. In kind it is cell-based, human. Particulars: read-out: IC50 MDA-MB-231, 72 h treatment. Put shortly: as §1
The next data set deals with HepG2 cells. As to the kind of experiment: MTT assay, HepG2. The note with it: read-out: IC50 HepG2, 72 h treatment. The class given is cell-based, human. Put shortly: as §1
Another data set concerns A549 cells. The data set can be described thus: MTT assay, A549. In kind it is cell-based, human. Particulars: read-out: IC50 A549, 72 h treatment. Put shortly: as §1
The nature of data set [2]: Octanol/water partition coefficient. The class given is physicochemical. Particulars: room temperature. Put shortly:
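Lipophilicity taken as Po/w = Ao/Aw. Test compound concentrations in the octanol and water phases measured from electronic absorption spectra.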

In data set [3] the test system is MDA-MB-231 cells. The data set can be described thus: Immunofluorescence of paxillin and F-actin. The class given is cell-based, human. Particulars: 5 and 10 μM, 24 h. Put shortly: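 MDA-MB-231 cells on cover glass, exposed to test compound (0, 5, 10 μM) for 24 h, then fixed in 4% formaldehyde 25 min and blocked in 5% BSA 30 min. Stained with rabbit monoclonal anti-paxillin (1:100, 60 min), Alexa Fluor 488 anti-rabbit (1:200, 30 min), rhodamine phalloidin for F-actin (1:100, 30 min) and DAPI (0.5 μg/mL, 8 min). PBS washes between steps; confocal imaging.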

In data set [4] the test system is transgenic Tg(fli1a:EGFP) zebrafish embryos. As to the kind of experiment: Angiogenic effect in vivo, transgenic zebrafish embryos. The note with it: 5.0 μM, compared with PTK787.
For another data set, the system named is HUVECs. As to the kind of experiment: Tube formation assay. In kind it is cell-based. The note with it: 5 and 10 μM, 6 h, VEGF 200 ng/mL. Put shortly: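 Matrigel thawed at 4 °C for 24 h, coated into prechilled wells and set at 37 °C for at least 60 min. HUVECs (3 × 10^4) plated in DMEM with VEGF (200 ng/mL) plus test compound (0, 5, 10 μM) for 6 h at 37 °C. Tube networks imaged and analysed.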

The subject of data set [5] is MDA-MB-231 cells. The data set can be described thus: Comet assay. The class given is cell-based, human. The note with it: 5 and 10 μM.
In data set [6] the test system is MDA-MB-231 cells. The data set can be described thus: Wound-healing assay. The class given is cell-based, human. The note with it: 72 h. Put shortly:
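MDA-MB-231 cells (1 × 10^5/well) grown to >85% confluence, then scratched with a pipette tip. Treated with test compound (0, 2, 4 μM). The same field imaged every 24 h. Migration rate taken as scratch filling, averaged over 10 fields; N = 8. Means ± SEM; one-way ANOVA.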

Data set [7] relates to MDA-MB-231 cells in zebrafish xenografts. The data set can be described thus: Zebrafish xenograft breast cancer model. In kind it is in vivo. The note with it: 5 μM, 72 h. Put shortly:
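DiI-labelled MDA-MB-231 cells (10^7 cells/mL; 50–500 cells) microinjected into the perivitelline space near the SIVs of Tg(fli1:EGFP) zebrafish embryos at 48 hpf. Xenografted fish kept 10 per well in 2 mL aquaculture water with 0 or 5 μM test compound for 72 h. Fluorescence imaging every 24 h; n = 10/group.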

Data set [8] has as its system MDA-MB-231 cells. The data set can be described thus: FITC-conjugated gelatin invasion assay. In kind it is cell-based, human. The note with it: 5 μM, 24 h. Put shortly:
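MDA-MB-231 cells (2 × 10^5 per well) treated with 0 or 5 μM test compound, plated on FITC-gelatin-coated coverslips, and incubated 24 h at 37 °C. Gelatin degradation (dark holes) imaged by laser confocal microscopy; invasive percentage derived. Means ± SEM; one-way ANOVA versus control.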

Data set [9] relates to MDA-MB-231 cells. As to the kind of experiment: TUNEL assay. The note with it: 20 μM. The class given is cell-based, human. Put shortly: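 MDA-MB-231 cells given test compound (0, 10, 20 μM). Fixed in 4% p-formaldehyde in PBS 30 min; permeabilised with 0.3% Triton X-100 in PBS (25 °C, 8 min). TUNEL reaction mixture applied 1 h, then DAPI (0.5 μg/mL, 37 °C, 8 min) in the dark. Read by fluorescence microscopy.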

One may read the IC50 as the concentration that gives 50% inhibition.

“And” between values parts separate entries of the source, which are not always exact repeats. Identical values can stand only once.

Consider `N.N.[Cl][Pt][Cl]` [Cis-platin, cisplatin, reference compound], for which the IC50 is 86.6 ± 5.9 µM in the data set with MCF-7 cells; 7.1 ± 0.5 µM in the data set on HaCaT cells; 20.9 ± 1.9 µM in the data set on MDA-MB-231 cells [1]; 15.5 ± 0.4 µM in the data set with HepG2 cells; 21.1 ± 0.2 µM with A549 cells.
Consider [Ru(bpy)2DPPZ](ClO4)2, for which, in data set [2], the logPo/w is given as −1.87. Moreover, the IC50 with MCF-7 cells, in the data set on HaCaT cells, with MDA-MB-231 cells [1], in the data set on HepG2 cells and in the data set with A549 cells was > 100 µM throughout.
In the case of “[Ru(bpy)2(7-CH3-DPPZ)](ClO4)2 [Ru(bpy)2MDPPZ]”, the logPo/w in data set [2] is on record as −2.17. In addition, the concentration for half-maximal inhibition (IC50) is 9.7 ± 6.1 µM in the data set on MCF-7 cells; > 100 µM in the data set on HaCaT cells; > 100 µM with MDA-MB-231 cells [1]; > 100 µM in the data set with HepG2 cells; 93.3 ± 4.1 µM in the data set with A549 cells.
“[Ru(bpy)2(7-BEDPPZ)](ClO4)2 [Ru(bpy)2BEDPPZ]”: the “quantity of paxillin (focal adhesions)” value in the data set with MDA-MB-231 cells [3] was “decreased quantity of paxillins”. In the data set with MDA-MB-231 cells [3], the “stress fibers (F-actin)” value was “inhibited”. For the same molecule, the logPo/w in [2] is recorded as −0.87. Besides, the concentration for half-maximal inhibition (IC50) in the data set on MCF-7 cells was 74.9 ± 3.5 µM; in the data set on HaCaT cells, 47.2 ± 2.6 µM; in the data set on MDA-MB-231 cells [1], ~17.2 µM and 17.2 µM; in the data set with HepG2 cells, 97.5 ± 4.4 µM; in the data set with A549 cells, 20 ± 0.7 µM. Moreover, the ISV formation inhibition entry in data set [4] was “more effectively inhibited ISV formation than PTK787”. For the same molecule, the “tube formation of HUVECs” value in the data set with HUVECs was “inhibited notably”. In addition, the “endogenous DSBs (olive tail moment, comet assay)” value in the data set with MDA-MB-231 cells [5] is “extremely increased”. The “percentage of γH2AX focal positive cells” value in the data set on MDA-MB-231 cells [5] (24 h) was “obviously increased”. Further, the wound-healing rate entry with MDA-MB-231 cells [6] (2 μM, versus control) is given as “less than half of the control group”; with MDA-MB-231 cells [6] (4 μM), “further decreased”. In addition, the “metastasis of MDA-MB-231 cells into blood vessels” value in data set [7] is reported as “scarce MDA-MB-231 cells were found in the blood vessel”. Further, the “number of MDA-MB-231 cells in zebrafish (proliferation)” value in data set [7] (versus control) is listed as “notably reduced”. Further, in data set [7] (versus control), the “total area of SIV (tumor angiogenesis)” value is given as “obviously less than that in the control group”. In addition, the “invasive capability (FITC-gelatin degradation)” value in the data set on MDA-MB-231 cells [8] is listed as “markedly suppressed”. Also, in the data set with MDA-MB-231 cells [9], the “apoptotic cells (TUNEL)” value is “many apoptotic cells were observed”.
For the molecule “[Ru(bpy)2(DPPN)](ClO4)2 [Ru(bpy)2BnDPPZ]”, in [2], the logPo/w is −1.65. Besides, the half-maximal inhibitory concentration (IC50) is > 100 µM in the data set on MCF-7 cells; > 100 µM in the data set with HaCaT cells; > 100 µM in the data set with MDA-MB-231 cells [1]; 23 ± 1.1 µM in the data set with HepG2 cells; 32.5 ± 1.6 µM with A549 cells.
